According to ChEMBL document CHEMBL1125646, “Potential antipsychotic agents. 9. Synthesis and stereoselective dopamine D-2 receptor blockade of a potent class of substituted (R)-N-[(1-benzyl-2-pyrrolidinyl)methyl]benzamides. Relations to other side chain congeners” (J Med Chem, 1991):
pIC50, pKi: −log10 of the molar value. One block for each molecule: values may come before it.

Assays:
[1] = molecular target: T1, D(2) dopamine receptor (Rattus norvegicus, UniProt P61169); assay: Inhibition of [3H]spiperone binding to rat striatal dopamine receptor D2 was determined in vitro
Outline: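 Rat striatal membranes in 0.05 M Tris-HCl pH 7.6 with 0.1% ascorbic acid and salts, at 5 mg wet weight/mL. Incubated with [3H]spiperone at 37 °C for 10 min. Nonspecific binding defined with 1 μM (+)-butaclamol. Bound ligand separated by glass-fibre filtration and counted by liquid scintillation. IC50 by log-logit regression.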

[2] = tested on: Rattus norvegicus; assay: Block of apomorphine-induced response measured as stereotypies injected ip 60 min prior to apomorphine hydrochloride(1 mg/kg, sc); format: functional
Outline: (§1)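 Male Sprague-Dawley rats (270–325 g). Compounds in saline or acetic acid/water given ip (5 ml/kg) 60 min before apomorphine HCl 1 mg/kg sc into neck. […] At least six dose levels, 6–8 rats each. ED50 by regression with Fieller's theorem 95% confidence limits.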

[3] = tested on: Rattus norvegicus; assay: Block of apomorphine-induced response measured as hyperactivity injected ip 60 min prior to apomorphine hydrochloride(1 mg/kg, sc); format: functional; outline: as §1
[4] = molecular target: T1, D(2) dopamine receptor; assay: Inhibition of [3H]raclopride binding to rat striatal dopamine receptor D2
Outline: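 Rat striatal membranes were homogenised in 0.05 M Tris-HCl pH 7.6, washed by centrifugation, then resuspended with 0.1% ascorbic acid and salts at 5 mg original wet weight/mL. Nonspecific binding was set with 1 μM (+)-butaclamol. Filtration on glass-fibre filters, scintillation counting. Ki by nonlinear regression (LIGAND), Cheng–Prusoff, all experiments pooled.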

[5] = species: Rattus norvegicus; assay: The catalepsy was measured in rat by using bar test; format: functional
Outline: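 Horizontal bar 7 cm high, 1.5 cm diameter. Rat forepaws placed over it at 20, 40, 60, 90, 120 and 240 min after ip dosing. Descent latency timed, 60 s cutoff. Cataleptic = mean over 15 s from the three longest latencies. Saline controls included.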

[6] = tested on: Rattus norvegicus; assay: Block of apomorphine-induced response measured as hypothermia injected ip 30 min prior to apomorphine hydrochloride(1 mg/kg, sc); format: functional
Outline: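 Male Sprague-Dawley rats (200–250 g) housed at 21 ± 0.5 °C, groups of n = 6, given saline or compound ip 30 min before apomorphine HCl 1 mg/kg sc. Rectal core temperature taken before dosing, before apomorphine and 15 min after it. Changes are percent of control mean.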

[7] = Rattus norvegicus, read-out: ED50

T1 sequence (P61169 whole entry): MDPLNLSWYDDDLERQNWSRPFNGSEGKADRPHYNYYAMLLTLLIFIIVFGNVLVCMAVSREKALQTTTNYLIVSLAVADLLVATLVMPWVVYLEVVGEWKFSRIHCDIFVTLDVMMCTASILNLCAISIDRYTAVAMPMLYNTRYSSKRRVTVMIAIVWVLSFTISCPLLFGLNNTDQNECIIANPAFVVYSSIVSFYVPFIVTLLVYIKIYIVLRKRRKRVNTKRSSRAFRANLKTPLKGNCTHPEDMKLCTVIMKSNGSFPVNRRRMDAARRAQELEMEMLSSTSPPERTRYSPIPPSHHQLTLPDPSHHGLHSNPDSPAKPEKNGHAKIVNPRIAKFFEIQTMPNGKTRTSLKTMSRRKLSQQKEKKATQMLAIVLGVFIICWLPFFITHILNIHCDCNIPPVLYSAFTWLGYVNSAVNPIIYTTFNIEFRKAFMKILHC

Compound: COc1cc(Br)cc(C(=O)NC[C@@H]2CCCN2Cc2ccc(F)cc2)c1OC
pIC50 [1]: 6.90

Compound: COc1cc(Br)c(O)c(C(=O)NC2CCN(Cc3ccccc3)CC2)c1OC
pIC50 [1]: 9.44

Compound: COc1ccc(Br)c(O)c1C(=O)NCC1CCCN1Cc1ccccc1 (single isomer, unassigned)
ED50 [2]: >80 µM/kg
ED50 [3]: >80 µM/kg
pIC50 [1]: 5.57

Compound: COc1c(Cl)cc(Cl)c(O)c1C(=O)NC1CCN(Cc2ccccc2)CC1
pIC50 [1]: 8.27

Compound: COc1cc(Br)cc(C(=O)NC[C@H]2CCCN2Cc2ccc(F)cc2)c1OC
pIC50 [1]: 9.19

Compound: COc1cccc(C(=O)NC[C@H]2CCCN2Cc2ccccc2)c1OC
pIC50 [1]: 7.68

Compound: CCN1CCC[C@H]1CNC(=O)c1c(O)c(Br)cc(OC)c1OC
ED50 [5]: 0.13 µmol/kg

Compound: CCc1cc(Cl)c(OC)c(C(=O)NC2CCN(Cc3ccccc3)CC2)c1O
pIC50 [1]: 8.03

Compound: COc1ccc(Br)c(O)c1C(=O)NC[C@H]1CCCN1Cc1ccc(F)cc1
ED50 [2, 7]: 13.2 µmol/kg
ED50 [3, 7]: 2 µmol/kg
pIC50 [1]: 7.55
pKi [4]: 9.37
ED50 [5]: 27 µmol/kg
ED50 [6]: 1.7 µmol/kg

Compound: COc1ccc(Br)c(O)c1C(=O)NCC1CCCN1Cc1ccccc1 (racemic)
pIC50 [1]: 7.44

Compound: COc1ccc(Br)c(O)c1C(=O)NC1CCN(Cc2ccccc2)CC1
pIC50 [1]: 7.39

Compound: COc1ccc(Br)c(O)c1C(=O)NC[C@H]1CCCN1Cc1ccccc1
ED50 [2]: 18.6 µM/kg
ED50 [3]: 5.6 µM/kg
pIC50 [1]: 7.74
pKi [4]: 9.10

Compound: CCN1CCC[C@H]1CNC(=O)c1c(O)c(Cl)cc(Cl)c1OC [RACLOPRIDE]
ED50 [5]: 10 µmol/kg

Compound: CCN1CCC[C@H]1CNC(=O)c1c(OC)ccc(Br)c1O
ED50 [5]: 1 µmol/kg
ED50 [6]: 0.6 µmol/kg

Compound: COc1cccc(C(=O)NC2CCN(Cc3ccccc3)CC2)c1OC
pIC50 [1]: 8.20

Second part, led by results:

pKi [4]: 9.72
Compound: COc1cc(Br)c(O)c(C(=O)NC[C@H]2CCCN2Cc2ccc(F)cc2)c1OC
ED50 [2, 7]: 2.4 µmol/kg
ED50 [3, 7]: 1.5 µmol/kg
ED50 [5]: 13 µmol/kg
ED50 [6]: 1.3 µmol/kg

pIC50 [1]: 6.91
Compound: COc1cc(Br)c(OC)c(C(=O)NC[C@H]2CCCN2Cc2ccc(F)cc2)c1O

pIC50 [1]: 8.85
pKi [4]: 10.62
Compound: COc1cc(Br)cc(C(=O)NC[C@H]2CCCN2Cc2ccccc2)c1OC
ED50 [2, 7]: 1.4 µmol/kg
ED50 [3, 7]: 1.2 µmol/kg

pIC50 [1]: 5.62
Compound: COc1c(Cl)cc(Cl)c(OC)c1C(=O)NC[C@H]1CCCN1Cc1ccc(F)cc1

pIC50 [1]: 5.73
Compound: COc1cc(Br)c(OC)c(C(=O)NC[C@H]2CCCN2Cc2ccccc2)c1OC

pIC50 [1]: < 5.00
Compound: CCN1CCC[C@H]1CNC(=O)c1c(OC)c(Cl)cc(Cl)c1OC

pIC50 [1]: 5.66
Compound: COc1cc(Br)c(OC)c(C(=O)NC[C@H]2CCCN2Cc2ccc(F)cc2)c1OC

pIC50 [1]: 7.68
Compound: COc1c(Cl)cc(Cl)c(O)c1C(=O)NC[C@H]1CCCN1Cc1ccc(F)cc1

pIC50 [1]: 5.46
Compound: COc1c(Cl)cc(Cl)c(OC)c1C(=O)NC1CCN(Cc2ccccc2)CC1

pIC50 [1]: 7.28
Compound: CCN1CCC[C@H]1CNC(=O)c1cccc(OC)c1OC

pKi [4]: 10.74
Compound: CCN1CCC[C@H]1CNC(=O)c1cc(Br)cc(OC)c1OC
ED50 [5]: 0.39 µmol/kg
ED50 [6]: 0.005 µmol/kg

pIC50 [1]: 7.54
Compound: CCc1cc(Cl)c(OC)c(C(=O)NC[C@H]2CCCN2Cc2ccc(F)cc2)c1O
